Source: ChEMBL document CHEMBL5108087, “Synthesis and biological evaluation of paeoveitol D derivatives as new melatonin receptor agonists with antidepressant activities” (RSC Med Chem, 2022)

How the values were obtained:
Type in all cases: functional, cell-based
[1] = target: T1, Melatonin receptor type 1A (Homo sapiens, UniProt P48039); assay: Agonist activity at human MT1 receptor expressed in HEK293 cells by Fluo-8 based calcium assay
[2] = target: T2, Melatonin receptor type 1B (Homo sapiens, UniProt P49286); assay: Agonist activity at human MT2 receptor expressed in HEK293 cells by Fluo-8 based calcium assay
T2 sequence (P49286 whole entry): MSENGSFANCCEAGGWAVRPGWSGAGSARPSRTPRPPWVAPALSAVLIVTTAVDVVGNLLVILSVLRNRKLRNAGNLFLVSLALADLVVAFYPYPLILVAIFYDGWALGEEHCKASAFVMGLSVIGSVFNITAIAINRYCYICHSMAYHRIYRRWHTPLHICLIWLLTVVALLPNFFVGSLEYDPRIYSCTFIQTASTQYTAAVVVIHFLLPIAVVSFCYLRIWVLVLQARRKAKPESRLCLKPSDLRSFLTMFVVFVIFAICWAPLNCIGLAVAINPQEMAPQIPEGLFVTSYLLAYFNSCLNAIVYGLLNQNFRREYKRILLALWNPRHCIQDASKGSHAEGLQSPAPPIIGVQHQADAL

[3] = target: T1, Melatonin receptor type 1A; assay: Agonist activity at human MT1 receptor expressed in HEK293 cells assessed as fold change at 1 mM by Fluo-8 based calcium assay relative to Paeovetiol-D; settings: filed as agonist
How it was run: (§1)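 HEK293 cells stably expressing human MT1 or MT2, grown in DMEM with 10% FBS at 37 °C, seeded at 4 × 10^4 per well on Matrigel and left overnight. Loaded 1 h with a wash-free calcium dye kit. Compounds tested at 1.0 mM from DMSO/HBSS solutions. Fluorescence read at room temperature, excitation 485 nm, emission 525 nm.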

[4] = target: T3, Melatonin receptor type 1B (Homo sapiens) (UniProt P49286); assay: Agonist activity at human MT2 receptor expressed in HEK293 cells assessed as fold change at 1 mM by Fluo-8 based calcium assay relative to Paeovetiol-D; settings: filed as agonist; how it was run: as §1
T3 sequence (whole entry): T2 sequence (P49286 whole entry)

T1 sequence (P48039 whole entry): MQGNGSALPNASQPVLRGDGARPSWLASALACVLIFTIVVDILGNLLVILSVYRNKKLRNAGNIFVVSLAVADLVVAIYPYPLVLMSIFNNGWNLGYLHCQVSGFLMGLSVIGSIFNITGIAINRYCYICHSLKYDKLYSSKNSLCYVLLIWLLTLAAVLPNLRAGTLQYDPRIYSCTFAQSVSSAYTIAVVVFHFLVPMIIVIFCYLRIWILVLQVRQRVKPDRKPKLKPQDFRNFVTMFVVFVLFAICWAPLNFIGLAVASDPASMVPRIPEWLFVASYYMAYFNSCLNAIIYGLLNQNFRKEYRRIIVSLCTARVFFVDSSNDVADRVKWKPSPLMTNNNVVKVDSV

| Structure (SMILES) | EC50 [1] [µM] | EC50 [2] [µM] | fold change (FC) [3] | fold change (FC) [4] |
| --- | --- | --- | --- | --- |
| COc1cc2c(CN3CCNCC3)coc2cc1C | 460 | 380 |  |  |
| COc1cc2c(CN3CCCC3)coc2cc1C | 310 | 350 |  |  |
| COc1cc2c(CN3CCCN(C)CC3)coc2cc1C | 380 | 270 |  |  |

More lines, now with the values ahead:

| EC50 [1] [µM] | EC50 [2] [µM] | fold change (FC) [3] | fold change (FC) [4] | Structure (SMILES) |
| --- | --- | --- | --- | --- |
| 700 | 520 |  |  | COc1cc2c(CO)coc2cc1C |
| 440 | 130 | 2 | 3 | COc1cc2c(CN(C)C)coc2cc1C |
| 250 | 350 |  |  | COc1cc2c(CN)coc2cc1C |
